Measured values: ChEMBL document CHEMBL3352515, “Design, synthesis, antiviral and cytostatic activity of ω-(1H-1,2,3-triazol-1-yl)(polyhydroxy)alkylphosphonates as acyclic nucleotide analogues” (Bioorg Med Chem, 2014)
Active and inactive are the calls of the source. The calls are words filed in the database; no cut-off is given here.

Experiments:
[1] = tested on: Respiratory syncytial virus; experiment: Antiviral activity against Respiratory syncytial virus infected in HeLa cells assessed as inhibition of virus-induced cytopathogenicity; type: functional, organism-based
Procedure, shortened: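 Confluent host-cell monolayers in 96-well plates were inoculated with 100 CCID₅₀ of virus while exposed to a range of test compound concentrations. Cytopathic effect was scored once it was complete in untreated infected controls. EC₅₀ is the concentration that reduces virus-induced cytopathogenicity by 50%.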

[2] = tested on: CCRF-CEM; experiment: Cytostatic activity against human CEM cells assessed as inhibition of proliferation after 72 hrs by Coulter cell counting method; type: functional, cell-based
Procedure, shortened: (§1)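 (5–7.5) × 10⁴ tumor cells per well were exposed to test compound at 37 °C in humidified CO₂. Incubation ran 48 h for L1210 and 72 h for CEM and HeLa. Cells were then counted in a Coulter counter. IC₅₀ is the concentration that inhibits cell proliferation by 50%.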

[3] = tested on: L1210; experiment: Cytostatic activity against mouse L1210 cells assessed as inhibition of proliferation after 48 hrs by Coulter cell counting method; type: functional, cell-based; conditions: L1210, 48 h; procedure, shortened: as §1
[4] = tested on: HeLa; experiment: Cytostatic activity against human HeLa cells assessed as inhibition of proliferation after 72 hrs by Coulter cell counting method; type: functional, cell-based; procedure, shortened: as §1
[5] = tested on: Vesicular stomatitis virus; experiment: Antiviral activity against Vesicular stomatitis virus infected in HeLa cells assessed as inhibition of virus-induced cytopathogenicity; type: functional, organism-based
Procedure, shortened: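 HeLa cell monolayers (confluent) were infected with 100 CCID50 of VSV in the presence of serial compound concentrations. Viral cytopathicity was read when complete in untreated infected controls. EC50 is the concentration that reduced virus-induced cytopathogenicity by 50%.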

[6] = tested on: Human alphaherpesvirus 3; experiment: Antiviral activity against Thymidine kinase-positive Varicella-zoster virus Oka infected in HEL assessed as reduction in virus plaque formation; type: functional, organism-based; conditions: Human alphaherpesvirus 3, strain Oka vaccine
Procedure, shortened: (§2)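 Confluent HEL fibroblast cultures were inoculated with 20 PFU of VZV together with varying compound concentrations. Plaque formation was recorded once complete in untreated infected controls. EC50 is the concentration that reduced viral plaque formation by 50%.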

[7] = tested on: Human alphaherpesvirus 3; experiment: Antiviral activity against Thymidine kinase-negative Varicella-zoster virus 07-1 infected in HEL assessed as reduction in virus plaque formation; type: functional, organism-based; conditions: Human alphaherpesvirus 3, 07-1; procedure, shortened: as §2

O=c1cnn(Cc2cn(C[C@H](OCc3ccccc3)[C@@H](O)P(=O)(OCc3ccccc3)OCc3ccccc3)nn2)c(=O)[nH]1
inhibition [1]: inactive
IC50 [2]: 71 µM
IC50 [3]: 78 µM
IC50 [4]: 64 µM
inhibition [5]: inactive
EC50 [6]: 63.7 µM
EC50 [7]: 70 µM
